Screening data (PubChem BioAssay)
This is a sample that favours compounds with a hit; in the whole collection about 2.2% have one here.
PfM18AAP inh = blocks P. falciparum M18 aspartyl aminopeptidase | recombinant PfM18AAP, H-Glu-NHMec fluorogenic cleavage | inhibition, % at 7.35 µM | 290,000 tested, 1.2% active | AID 1822;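 active = inhibition above the campaign mean inhibition over all tested compounds plus 3 SD, cut at about 28% in these data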
PfG6PD inh = PfG6PD (Plasmodium falciparum) enzyme inhibition; PfGluPho enzyme, NADPH resazurin-diaphorase fluorescence; inhibition, % at 20 µM; 350,000 tested, 0.78% active;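 active = inhibition reaching at least a set limit at 20 µM in the primary screen, cut at about 59% in these data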
HKDC1 inh = inhibitors of human hexokinase HKDC1. Q2TB90. recombinant HKDC1, G6PDH/diaphorase resazurin coupled fluorescence. inhibition, % at 20 µM. 340,000 tested, 0.16% active. AID 493160;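 active = inhibition above about 35% when tested at 20 µM, limit read from the data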
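Incubation: 90 min at room temperature in dark / Material: recombinant HKDC1 (HK5) hexokinase enzyme, produced in-house / Quantity: enzyme 5 µg/mL final / Compound: one dose of 20 µM, 1% DMSO / Reagent: glucose and ATP substrates / Buffer or medium: Tris pH 8.0 buffer with MgCl2, Tween-20, BSA, BME / Technique: resorufin fluorescence at 613 nm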
Neddylation inh = cullin neddylation inhibition; P61081+Q13564; TR-FRET cullin neddylation, biochemical; 360,000 tested, 0.58% active; AID 651699; inhibition, % at 25 µM; in the data active = inhibition above about 36%
Target sequence (P61081 whole entry, looked up): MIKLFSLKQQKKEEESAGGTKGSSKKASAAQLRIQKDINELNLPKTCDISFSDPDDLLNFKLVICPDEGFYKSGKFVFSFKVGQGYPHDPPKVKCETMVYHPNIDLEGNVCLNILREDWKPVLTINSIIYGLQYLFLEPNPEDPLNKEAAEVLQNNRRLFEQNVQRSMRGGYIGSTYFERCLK
Target sequence (Q13564 whole entry, looked up): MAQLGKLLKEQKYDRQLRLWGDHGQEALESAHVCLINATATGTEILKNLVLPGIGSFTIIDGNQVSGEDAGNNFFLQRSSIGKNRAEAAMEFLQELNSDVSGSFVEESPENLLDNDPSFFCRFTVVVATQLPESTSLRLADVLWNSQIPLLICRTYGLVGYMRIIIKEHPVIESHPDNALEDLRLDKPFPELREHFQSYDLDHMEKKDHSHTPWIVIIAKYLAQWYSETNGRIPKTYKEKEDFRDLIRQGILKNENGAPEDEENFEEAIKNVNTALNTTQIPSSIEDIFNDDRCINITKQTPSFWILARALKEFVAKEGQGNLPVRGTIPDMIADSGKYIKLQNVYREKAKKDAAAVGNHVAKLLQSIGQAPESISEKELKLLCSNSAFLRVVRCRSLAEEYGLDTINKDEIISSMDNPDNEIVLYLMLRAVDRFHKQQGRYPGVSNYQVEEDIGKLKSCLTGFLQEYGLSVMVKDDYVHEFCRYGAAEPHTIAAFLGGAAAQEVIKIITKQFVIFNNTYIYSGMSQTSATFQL
PfGluPho conf = PfG6PD inhibition, single-dose confirmed; 2,400 tested, 34% active; AID 504753; inhibition, % at 20 µM; shares compounds with PfG6PD inh; recombinant PfGluPho, NADPH-diaphorase-resazurin fluorescence;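 active = inhibition of at least 50% at 20 µM in any single replicate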
Diaph ctr 10uM = diaphorase inhibition or oxidation at 10 uM NADPH; shares compounds with PfG6PD inh; diaphorase-coupled resazurin reduction, fluorescence, NADPH 10 uM; inhibition, % at 20 µM; 820 tested, 39% active; AID 504862;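 active = average inhibition reaching 50% or more with the compound at 20 µM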;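 note: resorufin red fluorescence formed as diaphorase reduces resazurin using NADPH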
Diaph ctr 30uM = inhibits diaphorase or oxidizes, flagging false PfG6PD hits; shares compounds with PfG6PD inh; Diaphorase/resazurin coupled assay, resorufin fluorescence, 30 uM NADPH; inhibition, % at 20 µM; 820 tested, 29% active; AID 504863;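 active = inhibition averaging 50% or more, tested at 20 µM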
Neddyl inh conf = cullin neddylation inhibition, confirmation | 1,800 tested, 13% active | calls only at 25 µM | TR-FRET cullin neddylation biochemical assay | shares compounds with Neddylation inh | AID 652217; in the data active = inhibition above about 40%;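 note: neddylation substrate is the cullin 1 ring ligase complex with SKP2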
Each line names hits and unclear results; the compound was inactive in the other large screens (follow-up assays come after a bar, where shown).

CCC1S/C(=N/C(=O)NC2CCCCC2)NC1=O (stereo not given)	none
Cc1ccc(C)c2c1N(Cc1ccccc1)C(=O)C21OCCO1	none
Cc1cc(NC(=O)c2ccc3c(c2)C(=O)N(c2cccc(C)c2C)C3=O)no1	none
Cc1ccc(/C=C/C(=O)NCc2cccs2)c(C)c1	PfG6PD inh 88 | PfGluPho conf inactive
CCc1nnc(NC(=O)C2CCN(C(=O)c3ccco3)CC2)s1	none
Cc1ccc(NC(=O)C2Cc3ccccc3CN2C(=O)c2ccccc2)cc1Cl (stereo not given)	PfG6PD inh 94 | PfGluPho conf inactive
CC1(C)Cc2c(c(-c3ccco3)nc3sc4c(NCCCO)ncnc4c23)CO1	PfG6PD inh 59.6 (not shown: Neddylation inh) | PfGluPho conf inactive
Cc1ccc(/C=N/NC(=O)CSc2nc3ccccc3n2C)s1	PfG6PD inh 117.1 | PfGluPho conf 87.2 | Diaph ctr 10uM 93.3 | Diaph ctr 30uM 79.3
COc1cc(/C=C\C(=O)O)cc(S(=O)(=O)N2CCCCCC2)c1OC	none
CN(C)c1cccc2c1c(NC(=O)c1ccc(F)cc1)nn2C	PfG6PD inh 74 | PfGluPho conf 57 | Diaph ctr 10uM inactive | Diaph ctr 30uM inactive
CCOC(=O)C(C)Sc1nc(-c2cccs2)ccc1C#N (stereo not given)	PfG6PD inh 78 | PfGluPho conf inactive
O=C(Nc1cc(C(=O)Nc2ccccc2C(=O)O)cc(C(=O)Nc2ccccc2C(=O)O)c1)c1ccccc1	Neddylation inh 49 | Neddyl inh conf inactive
O=C1CCS/C(=N\N=C\c2ccc(Cl)cc2Cl)N1	none
CNS(=O)(=O)c1cccc(C(=O)OCC(=O)c2ccc3[nH]c(=O)[nH]c3c2)c1	none (no result: PfM18AAP inh)
COc1ccc(/C=C/C(=O)NNC(=O)c2ccncc2)c(OC)c1	none (no result: PfM18AAP inh)
Cc1ccc(/C=C/C(=O)Nc2ccc(Oc3ccccc3)cc2)o1	PfG6PD inh 61 | PfGluPho conf inactive
COC(=O)c1ccccc1N/C=C1\CCc2c(c(C)nn2-c2ccccn2)C1=O	PfG6PD inh 74, Neddylation inh 38 | PfGluPho conf 64 | Diaph ctr 10uM inactive | Diaph ctr 30uM inactive | Neddyl inh conf inactive
COc1ccc(NC(=O)n2ncc3c(C)cccc32)cc1OC	none
COc1ccc(C(=O)c2ccc(Cl)cc2)c(OC)c1OC	none (no result: PfM18AAP inh)
CCSc1nnc(-c2ccc(S(=O)(=O)N3CCCC3)cc2)n1C	Neddylation inh 46 | Neddyl inh conf inactive
O=C(COc1cccc2ccccc12)N/N=C/c1ccc(Sc2nc3ccccc3s2)o1	none
O=C1CN(S(=O)(=O)c2cc(Br)ccc2Br)CCN1	none (no result: PfM18AAP inh)
COc1cccc(-c2c(C(=O)N/N=C/c3ccc(C)s3)nnn2-c2nonc2N)c1	PfG6PD inh 97.8 | PfGluPho conf 49.5 | Diaph ctr 10uM 65.3 | Diaph ctr 30uM inactive
Nc1ccc(C(=O)N/N=C2\CCCc3c2[nH]c2ccccc32)cc1	Neddylation inh 45 | Neddyl inh conf inactive
COc1ccccc1N1CCN(/N=C/c2cc(OC)c(O)c(OC)c2)CC1	PfG6PD inh 76 | PfGluPho conf inactive
O=C(/C=C/c1ccco1)N1CCN(S(=O)(=O)c2cccs2)CC1	none
COC(=O)c1c(-c2ccc(C(C)(C)C)cc2)csc1NC(=O)C1C2CCC(O2)C1C(=O)O (stereo not given)	PfM18AAP inh 28, PfG6PD inh 70 | PfGluPho conf inactive
C=CCOc1ccc(CNc2ccc3[nH]c(=O)[nH]c3c2)cc1OC	PfG6PD inh 85 (not shown: Neddylation inh) | PfGluPho conf 66 | Diaph ctr 10uM inactive | Diaph ctr 30uM inactive
O=C(NC1CCCc2ccccc21)c1c(F)cccc1Cl (stereo not given)	none
CCCCCNC(=O)C(c1ccc(-c2ccccc2)cc1)n1c(=O)c(-c2ccccc2)nc2ccccc21 (stereo not given)	none (no result: PfM18AAP inh, PfG6PD inh, HKDC1 inh)
Cc1ccc(NC(=O)COC(=O)C(CC(C)C)N2C(=O)C3CC=CCC3C2=O)c(C)c1 (stereo not given)	none
CCCc1cc(=O)[nH]c(SCC(=O)NC2CCCc3ccccc32)n1 (stereo not given)	PfG6PD inh 64 | PfGluPho conf inactive
O=C1CC(c2ccc(O)c(O)c2)Oc2c1ccc(O)c2O (stereo not given)	none (no result: PfM18AAP inh)
CCS(=O)(=O)Nc1cccc(C2=NN(S(=O)(=O)CC)C(c3cccs3)C2)c1 (stereo not given)	none
Cc1cc(Nc2ccc(Cl)cc2)nc(N)n1	PfG6PD inh 63 | PfGluPho conf inactive
O=C(Cc1cccc2ccccc12)N/N=C/c1ccc(Sc2nc3ccccc3s2)o1	PfG6PD inh 74 | PfGluPho conf inactive
Cc1ccc(N2C(=O)C3C4C=CC(CC4)C3C2=O)cc1[N+](=O)[O-] (stereo not given)	none
CCOC(=O)c1cnn2c(N)c(C#N)cnc12	Neddylation inh 39 | Neddyl inh conf inactive
Cc1ccsc1/C=N/NC(=O)c1nnn(-c2nonc2N)c1-c1ccc2c(c1)OCO2	PfG6PD inh 65.9 | PfGluPho conf inactive
CC(C)Cc1c2c([nH]c(=S)c1C#N)CCCC2	PfG6PD inh 70 | PfGluPho conf inactive
NC(=O)C1CCN(C(=O)COc2ccc3ccccc3c2)CC1	none
COc1cc(SSc2cc(OC)cc([N+](=O)[O-])c2N)c(N)c([N+](=O)[O-])c1	PfM18AAP inh 31, PfG6PD inh 112 | PfGluPho conf 100 | Diaph ctr 10uM inactive | Diaph ctr 30uM inactive
COc1ccc(-c2sc(Nc3cccc4ccccc34)n[n+]2C)c(C)c1C	Neddylation inh 32 (no result: PfM18AAP inh) | Neddyl inh conf inactive
COc1ccc(CCNC(=O)c2cc3c(=O)n4cccc(C)c4nc3n(CC3CCCO3)c2=N)cc1 (stereo not given)	Neddylation inh 44 | Neddyl inh conf inactive
c1csc(-c2nc3nc4ccccc4nc3n2Cc2ccc3c(c2)OCO3)c1	PfG6PD inh 72, Neddylation inh 37 | PfGluPho conf inactive | Neddyl inh conf inactive
CCC(C)(C)c1nnc(NC(=O)C2CCN(C(=O)c3ccco3)CC2)s1	PfG6PD inh 79 | PfGluPho conf 61 | Diaph ctr 10uM inactive | Diaph ctr 30uM inactive
COc1ccccc1-c1nc(C(=O)NCC2CCCO2)cc2c1[nH]c1ccccc12 (stereo not given)	PfG6PD inh 64 | PfGluPho conf inactive
Cc1cccc(S(=O)(=O)Nc2cc(Cl)ccc2N2CCOCC2)c1	PfG6PD inh 87 (no result: PfM18AAP inh) | PfGluPho conf inactive
CCOC(=O)C1=NN(c2ccc(C)cc2)CC1C(=O)OC (stereo not given)	Neddylation inh 39 | Neddyl inh conf inactive
CN(C(=S)Nc1ccc(SC(F)F)cc1)c1ccc(O)cc1	PfG6PD inh 70 | PfGluPho conf inactive
O=C(CCC1CCCCC1)NCc1ccccn1	none
CCOC(=O)C(C)On1c(-c2cccc(Cl)c2)nc2ccc([N+](=O)[O-])cc21 (stereo not given)	PfG6PD inh 64 | PfGluPho conf inactive
CCOc1cccc(C(=O)Nc2ccccc2C(=O)N2CCOCC2)c1	none
c1ccc(-c2nn3c(Cn4nnc5ccccc54)nnc3s2)cc1	PfG6PD inh 75 | PfGluPho conf inactive
COc1ccc(Nc2cc(C)nc(N)n2)cc1	none
Nc1ccccc1SCC(=O)Nc1cccc2ccccc12	PfG6PD inh 67 | PfGluPho conf inactive
